Our source for the residual activity, Ki and K2 values is ChEMBL document CHEMBL1122205, “Catechol O-methyltransferase. 12. Affinity labeling the active site with the oxidation products of 5,6-dihydroxyindole” (J Med Chem, 1982).

Assay [1] concerns the target T1, Catechol O-methyltransferase (Rattus norvegicus) (UniProt P22734).
T1 sequence (whole entry): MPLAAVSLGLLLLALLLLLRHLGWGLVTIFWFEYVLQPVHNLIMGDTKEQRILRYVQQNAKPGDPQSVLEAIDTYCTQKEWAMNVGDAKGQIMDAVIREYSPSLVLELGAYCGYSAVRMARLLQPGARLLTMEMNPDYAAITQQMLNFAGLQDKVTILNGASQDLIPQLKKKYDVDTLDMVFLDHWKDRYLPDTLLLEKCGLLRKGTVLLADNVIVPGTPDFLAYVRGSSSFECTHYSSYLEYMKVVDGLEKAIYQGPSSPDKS
The assay can be described thus: Evaluated for its ability to inactivate Catechol O-methyltransferase under aerobic conditions, after 60 min at 37 degree. C. On the set-up: concentration or dose not given beside the values. In outline:
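Aerobic preincubation of purified rat liver COMT with inhibitor (0.5 mM), MgCl2 1.20 mM, phosphate buffer pH 7.60 for 60 min at 37 °C. Residual activity versus controls assayed directly after inhibitor addition; duplicate means.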

Assay [2] deals with T2, Catechol O-methyltransferase (Rattus norvegicus, UniProt P22734).
T2 sequence (P22734 whole entry): T1 sequence (whole entry)
As to the kind of experiment: (§1) Kinetic constants for the inactivation of Catechol O-methyltransferase by the compound.

Assay [3] deals with T1, Catechol O-methyltransferase (Rattus norvegicus). As to the kind of experiment: Evaluated for its ability to inactivate Catechol O-methyltransferase under anaerobic conditions, after 60 min at 37 degree. C. Details: concentration or dose not given beside the values. In outline: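 Anaerobic variant: preincubation (inhibitor 0.5 mM, MgCl2 1.20 mM, phosphate pH 7.60, purified rat liver COMT, 60 min, 37 °C) in sealed ampules under nitrogen, inhibitor stocks in deoxygenated water, samples withdrawn by syringe and assayed in ampules under nitrogen.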

The target is the same in assay [4]. The assay can be described thus: Kinetic constants for the inactivation of cCatechol O-methyltransferase by the compound.
Assay [5] has the same target. The assay can be described thus: Compound was evaluated for its ability to inactivate Catechol O-methyltransferase before dialysis. In short, it runs like this: (§2)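 Purified rat liver COMT preincubated 60 min at 37 °C with inhibitor (0.5 mM), MgCl2 1.20 mM, phosphate buffer pH 7.60. Residual activity relative to unpreincubated controls (dialyzed 24 h for post-dialysis line); duplicate means.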

Assay [6] has the same target. The assay can be described thus: Compound was evaluated for its ability to inactivate Catechol O-methyltransferase after dialysis. In short, it runs like this: as §2
The target is the same in assay [7]. The assay is described as §1.

In the case of `Cc1c(O)c(O)cc2[nH]ccc12`, the residual activity in assay [1] was found to be 0%; in assay [3], 81%; in assay [5], 396 c.p.m; in assay [6], 351 c.p.m. In addition, the Ki in assay [2] came out at 15.2 mM. In assay [4], this compound displayed a K2 of 0.47 min⁻¹.

With `Cc1c(O)c(O)c(C)c2[nH]ccc12`, the residual activity in assay [1] came to 4.5%; in assay [3], 96%; in assay [5], 322 c.p.m; in assay [6], 212 c.p.m. The K2 in assay [7] came out at 1.12 min⁻¹. The compound also displayed a Ki in assay [2] of 7.26 mM.

For `Oc1cc2cc[nH]c2cc1O`, the residual activity in assay [1] worked out at 0%; in assay [3] it was 96%; in assay [5], 282 c.p.m; in assay [6], 228 c.p.m. The K2 in assay [7] amounted to 0.55 min⁻¹. The compound further yielded a Ki in assay [2] of 3.46 mM.

Regarding `Cc1c(O)c(O)cc2cc[nH]c12`, the residual activity came out at 0% in assay [1], 84% in assay [3], 277 c.p.m in assay [5] and 262 c.p.m in assay [6]. Besides, the K2 in assay [7] came to 0.16 min⁻¹. The compound further returned a Ki in assay [2] of 1.14 mM.

As to `NCCc1c[nH]c2cc(O)c(O)cc12`, the residual activity came out at 0% in assay [1], 89% in assay [3], 242 c.p.m in assay [5] and 232 c.p.m in assay [6]. Also, in assay [7], the K2 worked out at 0.086 min⁻¹. In addition, the Ki in assay [2] worked out at 0.328 mM.
